High-throughput results as filed in PubChem BioAssay.
The entries come from a sample that favours hits as a whole.
XBP1 UPR activ – adaptive UPR (XBP1) activation; activation, % at 20 µM; 330,000 compounds, 0.33% hits; CHO-XBP1 luciferase reporter, IRE1-XBP1 UPR activation, luminescence; percent of tunicamycin response, DMSO as zero; AID 463104;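 active = versus positive control, 20 µM dose yields 30% or more activation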;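 note: 100% = tunicamycin at 10 µg/mL and 0% = DMSO only wells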
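Test system: CHO-XBP1 luciferase reporter cells | Buffer or medium: Serum-containing F12 medium, 10% FBS | Schedule: 6 h compound exposure at 37 °C, 5% CO2 | Detection: Steady-Glo luciferase glow luminescence, 10 min after reagent addition | Read-out basis: Activation, % of tunicamycin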
UPR CHOP act – activators of apoptotic arm of unfolded protein response (CHOP). CHO-CHOP luciferase reporter, UPR activation, luminescence; percent of tunicamycin response over DMSO baseline. activation, % at 10 µM. 330,000 compounds, 0.34% hits. AID 449763;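 active = at 10 µM dose, activation of 40% or more, normalized to positive control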;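 note: 100% = tunicamycin at 10 µg/mL and 0% = DMSO alone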
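Assay system: CHO-CHOP cells, stable luciferase reporter of PERK-eIF2a-CHOP signalling / Buffer or medium: F12 plus 10% serum / Compound dosing: one dose, 10 µM in 0.5% DMSO / Times: 6 h compound treatment, 37 °C / Technique: luciferase luminescence / Read-out: % reporter activation, DMSO baseline versus tunicamycin full activation / Benchmarks: tunicamycin and DMSO controls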
CHOP inh – inhibitors of CHOP induction in ER stress response; CHO-K1 CHOP-promoter luciferase, tunicamycin-induced, 15-18 h; inhibition, % at 10 µM; 220,000 compounds, 3.8% hits;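 active = compounds that reduced the stress-induced luciferase reporter signal by more than about 70% of percent inhibition, limit read from the data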;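 note: 0% = tunicamycin plus vehicle and 100% = wells without tunicamycin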
GAA850 FXN act – frataxin GAA850 promoter activation; HEK293 lucGAA850 FXN promoter luciferase reporter, 24 h; percent of 10 µM SAHA response; activation, % at 6 µM; 360,000 compounds, 0.56% hits; AID 540364;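 active = activation above the average of all compounds screened plus 3 SD, cutoff fixed separately per campaign, cut at about 7.5% in these data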;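 note: 0% = DMSO wells and 100% = 10 µM SAHA wells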
Active calls of the source: *; . = no result shown.

SMILES	XBP1 UPR activ	UPR CHOP act	CHOP inh	GAA850 FXN act
CCNC(=O)C1(C)CCN(Cc2ccc(C#N)cc2)C1 (centres undefined)	.	.	.	-0.1
COC(=O)c1oc2ccc(Br)cc2c1NC(=O)CCCN1C(=O)c2ccccc2C1=O	-2.4	0.5	94.7*	0.5
CC(SC1=NCCS1)C(=O)Nc1nnc(-c2ccc(Br)cc2)s1 (centres undefined)	1.1	11.2	85.5*	0.7
CCOC(=O)C1=C(C)NC(=S)NC1c1ccc(-c2ccc(Cl)cc2)o1 (centres undefined)	-0.8	0.9	71.8*	2.5
Cc1cc(/C=C2\SC(=Nc3ccc(F)cc3)NC2=O)c(C)n1-c1ccc(S(N)(=O)=O)cc1	4.1	-1.7	77.4*	1.4
Cc1ccc(S(=O)(=O)Nc2ccc(O)c3cccnc23)cc1	1.1	2.9	.	2.5
O=C(Nc1nnc(-c2ccc3c(c2)CCCC3)o1)c1ccc(Cl)cc1Cl	1.1	-1.1	98.2*	-2.6
CN(C)C(=O)CCc1ccc2c3c([nH]c2c1)[C@]1(C)[C@@H](C(=O)N2CCCCC2)C[C@H](CC(=O)NCc2ccco2)C(=O)N1CC3	0.5	1.8	.	-1.8
CCOC(=O)c1c(NC(=O)CN2CCCc3ccccc32)sc(C)c1C	-5.3	4.1	52.4	3.5
O=C(c1ccccc1Nc1ccc(SC(F)F)cc1)N1CCCCCC1	-1.0	-1.4	86.5*	-2.3
Cc1cc2nccc(-c3ccccn3)n2n1	-2.6	-0.5	-7.4	0.4
CC(C)(C)C(=O)n1nc(-c2ccccc2)oc1=O	-0.4	1.4	70.0*	2.0
CSc1nnc2n(-c3ccc(C)cc3)c(=O)c3c4c(sc3n12)COC(C(C)C)C4 (centres undefined)	5.6	3.0	80.9*	0.1
Cc1cc(C(=O)OCC(=O)NCc2ccco2)c(C)n1-c1ccc(F)cc1	5.3	-1.3	.	-0.5
CCOC(=O)/C(=C/c1ccc(OC(=O)c2ccncc2)cc1)C(C)=O	1.3	0.2	-36.9	-0.4
COc1ccccc1NC(=O)c1cc2n(n1)C(C(F)(F)F)CC(c1ccc3c(c1)OCO3)N2 (centres undefined)	-5.9	-4.0	87.9*	-1.9
CCc1cc(C(=O)OC)c(NC(=O)CC2Nc3cc(C)c(C)cc3NC2=O)s1 (centres undefined)	0.9	2.6	103.4*	3.5
O=c1cc(N2CCCCC2)c(-c2ccccc2)nn1Cc1ccccc1	0.0	-0.2	84.8*	1.9
COc1ccc(NC(=O)CC2C(=O)N(c3ccc(Cl)cc3)C(=S)N2CCc2ccncc2)cc1 (centres undefined)	-2.4	1.6	92.6*	-3.6
Cc1cccc(-c2noc(CCC(=O)NCCc3ccccc3)n2)c1	-0.9	-2.3	.	-0.2
CCOC(=O)c1sc(NC(=O)CCCCCN2C(=O)c3cccc4cccc(c34)C2=O)nc1C	.	.	71.9*	0.5
NC(CCc1ccccc1)c1csc(Nc2nncc3ccccc23)n1 (centres undefined)	.	.	.	4.0
CC1CCN(C(=O)C2CCC(CNS(=O)(=O)c3ccc4c(c3)C(C)(C)C(=O)N4C)CC2)CC1 (centres undefined)	.	.	.	-0.5
Cc1cc(NC(=O)c2noc3c2CCc2ccccc2-3)no1	1.9	5.6	19.2	-0.7
CCCc1ccc(C(=O)Cn2nc(C(=O)O)c3ccccc3c2=O)cc1	-1.8	1.0	86.4*	0.3
SMILES	XBP1 UPR activ	UPR CHOP act	CHOP inh	GAA850 FXN act
Cc1c(Br)cccc1NC(=O)C1(C)CCN1Cc1ccccc1OC(F)F (centres undefined)	.	.	.	-0.1
CCCS(=O)(=O)NC(=O)C1(C)CCCN(C(=O)c2cc3ccccc3s2)C1 (centres undefined)	.	.	.	0.0
Cc1ccc(S(=O)(=O)c2nc(Nc3nccs3)sc2Cl)cc1	-3.6	-3.3	72.2*	4.0
CCCCN1C(=O)CC2CCOC21C (centres undefined)	.	.	.	2.1
CSc1ccccc1NC(=O)COc1ccc(Cl)cc1C	3.7	3.3	83.0*	1.6
CCC(=O)N1CCCC(C(=O)NS(=O)(=O)c2cc(C)c(Cl)cc2C)CC1 (centres undefined)	.	.	.	-0.1
CCOCCCNC(=O)C1(O)c2ccccc2NC(=O)N1c1ccc(Cl)c(Cl)c1 (centres undefined)	-0.1	0.9	.	-1.1
FC(F)(F)Oc1ccc(Nc2nc3ccccc3o2)cc1	10.3	6.4	90.9*	4.3
COc1ccc(-c2cc(C(=O)NCC3CCCCC3)[nH]n2)c(C)c1	.	.	.	1.7
Cc1ccc(C2=NOC(=O)/C2=C\C=C\c2ccccc2)cc1	.	.	89.6*	5.1
CCN(CC)C(=O)C1=C(C)N(CCCOC)C(=O)C(CC(=O)NCCCCc2ccccc2)C1 (centres undefined)	.	.	.	2.4
O=C(NC(=S)Nc1nc(-c2ccc([N+](=O)[O-])cc2)cs1)c1ccco1	-3.1	3.6	.	1.8
CC(=O)OCC(=O)N1N=C(c2ccc3ccccc3c2)CC1c1ccccc1 (centres undefined)	7.3	12.6	-1.8	1.4
O=S(=O)(Nc1nc2ccccc2nc1Nc1ccc(N2CCOCC2)cc1)c1cc(Cl)ccc1Cl	-3.1	0.8	74.2*	-0.1
Cc1cc(O)c(-c2cc(C(=O)Nc3ccc(S(=O)(=O)N4CCOCC4)cc3)[nH]n2)cc1C	3.3	4.4	87.3*	-1.9
CCCc1ccc(OCc2ccc(C(=O)N3CCN(c4ccccn4)CC3)o2)c(OC)c1	0.1	-0.5	78.6*	2.8
CNC(=O)C1Cc2c(-c3ccc4c(c3)OCO4)ccnc2O1 (centres undefined)	.	.	.	1.8
CNC(=O)C[C@H]1C(=O)N(c2ccc(OC)cc2)C[C@@H]1CSC	.	.	.	-0.4
C(=N\Nc1nc2ccccc2[nH]1)/c1cccc2nccnc12	14.9	8.2	70.7*	-0.1
COC(=O)c1cn(-c2ccccc2)nc1-c1ccccc1	0.0	1.9	8.0	2.4
Cc1nn2c(NCCCN(C)C)c3c(nc2c1-c1ccccc1)CCC3	1.8	-0.4	93.0*	2.9
CC(C)CCNC(=O)c1ccc(CSCc2cccc(F)c2)o1	-2.5	-1.3	90.3*	1.0
c1ccc(OCCCc2nc(-c3ccncc3)no2)cc1	2.2	-0.7	89.6*	1.9
CC(C)(C)c1ccc(Cn2c(=N)n(CC(O)c3ccco3)c3ccccc32)cc1 (centres undefined)	2.5	-2.2	76.0*	-3.6
Cc1cc(C(=O)Nc2c(C)nn(Cc3ccc(F)cc3)c2C)on1	-0.7	-1.7	81.2*	-0.8
COC(=O)Cc1ccc(OC2(C)CCN(Cc3ccccc3)C2)cc1 (centres undefined)	.	.	.	0.9
NC(=O)c1c(-c2ccc(Cl)cc2Cl)csc1NC(=O)Cc1ccccc1	.	.	73.0*	-4.6
CCCCN(C)S(=O)(=O)c1ccc(C(=O)N=c2sc3cc(NC(C)=O)ccc3n2C)cc1	0.1	0.7	-19.5	0.8
CC1=CC(=O)C(C(C)C)=CC1=NC(=O)c1ccc(C)cc1	-3.0	6.7	106.7*	1.4
Cc1cccc(NC(=O)c2nc[nH]c2C(=O)Nc2cccc(C)c2)c1	2.9	0.8	86.8*	-1.5
